Reference: ChEMBL document CHEMBL3425481, “Design, synthesis and anticancer activity of matrine-1H-1,2,3-triazole-chalcone conjugates” (Bioorg Med Chem Lett, 2015)

Tests used:
A549 [1] = experiment: Antitumor activity against human A549 cells xenografted in Balb/ca-nu mouse assessed as tumor growth inhibition at 10 mg/kg, iv dosed every 3 days for total of 7 dosing rounds measured on day 14 after treatment; type: functional; settings: read-out: TGI
Method in brief: (§1)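 A549 xenograft in mice, dosed by tail vein injection every 3 days; vehicle saline plus 0.2% Tween 80. n = 8 per treatment group, 6 in the vehicle group. Mean ± SE.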

A549 [2] = experiment: Induction of apoptosis in human A549 cells assessed as necrosis cells level at 0.5 times antiproliferative IC50 incubated for 24 hrs by Annexin V-FITC/propidium iodide double staining based flow cytometry (reference value: 0.042%); type: functional
A549 [3] = experiment: Potency index, ratio of IC50 for 5-fluorouracil to IC50 for compound against human A549 cells incubated for 48 hrs by CCK8 assay; type: functional
A549 [4] = experiment: Induction of apoptosis in human A549 cells assessed as viable cells level at IC50 incubated for 24 hrs by Annexin V-FITC/propidium iodide double staining based flow cytometry (reference value: 99.7%); type: functional
[5] = Antiproliferative activity against human Bel7402 cells assessed as inhibition of cell proliferation incubated for 48 hrs by CCK8 assay; type: functional, cell-based; settings: Bel-7402, 48 h
Method in brief: (§2)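 Human A549 lung, Hela cervical, Bel-7402 hepatocellular and MCF-7 breast cancer cells, plus mouse embryo fibroblast NIH3T3, tested for anti-proliferative activity by CCK-8 assay. For the matrine combination tests, the chalcone and matrine were used at a 1:1 molar ratio; values given as IC50.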

A549 [6] = experiment: Antitumor activity against human A549 cells xenografted in Balb/ca-nu mouse assessed as tumor growth inhibition at 10 mg/kg, iv dosed every 3 days for total of 7 dosing rounds measured on day 12 after treatment; type: functional; settings: read-out: TGI; method in brief: as §1
A549 [7] = experiment: Induction of apoptosis in human A549 cells assessed as early apoptosis cells level at 0.5 times antiproliferative IC50 incubated for 24 hrs by Annexin V-FITC/propidium iodide double staining based flow cytometry (reference value: 0.116%); type: functional
A549 [8] = experiment: Antiproliferative activity against human A549 cells assessed as inhibition of cell proliferation incubated for 48 hrs by CCK8 assay; type: functional, cell-based; settings: A549, 48 h; method in brief: as §2
A549 [9] = experiment: Induction of apoptosis in human A549 cells incubated for 24 hrs by Annexin V-FITC/propidium iodide double staining based flow cytometry; type: functional, cell-based
Mus musculus = experiment: Toxicity in human A549 cells xenografted Balb/ca-nu mouse assessed as effect on body weight at 2.5 to 10 mg/kg, iv dosed every 3 days for total of 7 dosing rounds measured on day 10 to day 20 after treatment; type: organism-based; set-up: dose 2.5-10 mg/kg, route intravenous; settings: in vivo, 72 h; method in brief: as §1

SMILES: O=C(/C=C/c1cccc(Cl)c1)c1ccc(OCc2cn([C@H]3CC(=O)N4C[C@@H]5CCCN6CCC[C@@H]([C@H]56)[C@H]4C3)nn2)cc1O
- inhibition in vivo at 10 mg/kg (A549 [1]): 78.8%
- Activity (A549 [2]): 5.99%
- Ratio IC50 (A549 [3]): 8
- Activity (A549 [4]): 47.7%
- IC50 [5]: 5.6 µM
- inhibition in vivo at 10 mg/kg (A549 [6]): 70.9%
- Activity (A549 [7]): 19.8%
- IC50 (A549 [8]): 5.01 µM
- Activity (A549 [9]): Dose-dependent effect
- Activity (Mus musculus): Non-toxic
